For orientation: IC50 means the concentration that inhibits the measured activity by half.

The test system of one data set is AGS (G12D). Briefly: WST cell viability assay, AGS cells. The conditions noted are these: Homo sapiens, 72 h, read-out: IC50 AGS (G12D). It is filed as cell-based.
In a further data set the test system is AsPC1 (G12D). As to the kind of experiment: WST cell viability assay, AsPC1 cells. It is filed as cell-based. The following applies: Homo sapiens, ASPC1, 72 h, read-out: IC50 AsPC1 (G12D).
In another data set the test system is Hek293 (Normal). As to the kind of experiment: WST cell viability assay, Hek293 cells. The following applies: Homo sapiens, HEK293, 72 h, read-out: IC50 Hek293 (Normal). The class given is cell-based.
The subject of a further data set is SNU1197 (G12D). Briefly: WST cell viability assay, SNU1197 cells. The conditions noted are these: 72 h, read-out: IC50 SNU1197 (G12D). The class given is cell-based.
A further data set has as its system AGS cells. As to the kind of experiment: Annexin V-FITC/PI apoptosis detection assay, AGS cells. The class given is cell-based. The following applies: AGS, 0, 2.5, and 5 μM, 24 h, flow cytometry. In outline: (§1)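 AGS or MKN1 cells were seeded at 3–5 × 10^5 cells/well in 6-well plates and grown overnight. They were treated with test compound at 0, 2.5 or 5 μM for 24 h. Cells were harvested, PBS-washed and resuspended in 1X binding buffer.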
In general terms: In flow cytometry, cells or beads pass a laser one at a time.

For data set [1], the system named is MKN1 (KRAS wild-type) cells. Briefly: Annexin V-FITC/PI apoptosis detection assay, MKN1 cells. The class given is cell-based. The conditions noted are these: MKN1, 0, 2.5, and 5 μM, 24 h, flow cytometry. Put shortly:
as §1

Data set [2] deals with KRAS-GTP (active KRAS) in AGS cells (Homo sapiens, UniProt P01116, G12D). As to the kind of experiment: GST-RBD pulldown assay, AGS cells. It is filed as cell-based. The conditions noted are these: 5 or 7.5 μM, 24 h. In outline: (§2)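 AGS or MKN1 cells were exposed to DMSO or test compound (0, 5, 7.5 μM) for 24 h and lysed in 1X passive lysis buffer. Lysate (400 μg protein) was incubated overnight with glutathione–GST-RBD to capture GTP-bound KRAS. Pulled-down protein was immunoblotted with anti-KRAS antibody, and band intensity was quantified (n = 2).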

In data set [3] the target is KRAS-GTP (active KRAS) in MKN1 cells (Homo sapiens, UniProt P01116). Briefly: GST-RBD pulldown assay, MKN1 cells. The conditions noted are these: MKN1, 5 or 7.5 μM, 24 h. The class given is cell-based. In outline:
as §2

The test system of data set [4] is pERK, pAKT, pS6, cleaved PARP in AGS cells. Briefly: Immunoblotting of KRAS downstream signals and PARP, AGS cells. The conditions noted are these: 5 or 7.5 μM, 24 h. The class given is cell-based. In outline: (§3)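 Cells (3–5 × 10^5/well, 6-well plates) were grown overnight, then given DMSO or test compound at 5 or 7.5 μM for 24 h. Lysis was in RIPA with protease/phosphatase inhibitors, with BCA protein assay. Equal protein was run on 8–12% SDS-PAGE and transferred to nitrocellulose. Blots were blocked in 5% milk/TBST, probed overnight at 4 °C (ERK, pERK, AKT, pAKT, S6, pS6, PARP), then HRP secondary 1 h, ECL. Bands were normalised to β-actin (n = 2).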

The subject of data set [5] is KRAS downstream proteins, including PARP, in MKN1 cells. Briefly: Immunoblotting of KRAS downstream signals and PARP, MKN1 cells. The class given is cell-based. The following applies: MKN1, 5 or 7.5 μM, 24 h. Put shortly:
as §3
In general terms: Immunoblotting shows a protein as a band on a membrane.

A further data set relates to AsPC1 tumor. Briefly: In vivo antitumor efficacy study, AsPC1 xenograft. Set-up: species or system female BALB/c nude mice. The following applies: 15 mg/kg i.p. once daily for 14 days. In outline: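 Female BALB/c nude mice (5–6 weeks) received 5.0 × 10^6 AsPC1 cells s.c. into the right hind flank in PBS. At tumour volume >100 mm3, mice were randomised to vehicle or test compound at 15 mg/kg i.p. once daily for 14 days (10% DMSO, 40% PEG300, 5% Tween-80, 45% saline; 200 μL/mouse). Tumours were measured by caliper thrice weekly and body weight twice weekly. TGI (%) = (1 − RTVtreatment/RTVcontrol) × 100, with RTV relative to day 0.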

As to `Cc1nc(-c2ccc(Cl)cc2)nc(N2CCC3(CC2)CNC3)c1Cc1ccccc1` [PY1-2, 7-(5-benzyl-2-(4-chlorophenyl)-6-methylpyrimidin-4-yl)-2,7-diazaspiro[3.5]nonane, 2,2,2-trifluoroacetic acid], the IC50 with AGS (G12D) came out at 3.3 ± 0.6 µM; with AsPC1 (G12D) it was 10.9 ± 0.4 µM; with Hek293 (Normal), 9.1 ± 0.7 µM.

As for `Cl.c1ccc(CN(Cc2ccccc2)c2nc(N3CCC4(CC3)CNC4)c3ncn(Cc4ccccc4)c3n2)cc1` [PU1-1, N,N,9-tribenzyl-6-(2,7-diazaspiro[3.5]nonan-7-yl)-9H-purin-2-amine hydrogen chloride], the IC50 with AGS (G12D) is 3.2 ± 0.4 µM; in the data set with AsPC1 (G12D) it was 5.9 ± 0.3 µM; in the data set on SNU1197 (G12D), 3.8 ± 0.8 µM; with Hek293 (Normal) it was 9.2 ± 0.2 µM. In addition, in the data set with AGS cells, the “proportion of early (LR) and late apoptotic (UR) cells” value is listed as “increased”. In data set [1], the apoptosis result is “did not show significant apoptosis”. In data set [2], the KRAS-GTP levels entry is listed as “significantly downregulated”. Also, the KRAS-GTP protein expression entry in data set [3] is given as “no protein expression changes”. Further, in data set [4], the “pERK, pAKT, and pS6 levels” value was “significantly decreased”. Also, the “levels of cleaved PARP” value in data set [4] (versus DMSO-treated group) is on record as “significantly increased”. In [5], the “KRAS downstream proteins, including PARP, expression” value is recorded as “no protein expression changes”. Besides, the “body weight change during treatment” value in the data set on AsPC1 tumor is given as “no noticeable weight loss”. Also, in the data set with AsPC1 tumor (day 14), the “TGI (tumor growth inhibition)” value was found to be 42%.

Take `C#Cc1c(F)ccc2cc(O)cc(-c3ncc4c(N5CC6CCC(C5)N6)nc(OC[C@@]56CCCN5C[C@H](F)C6)nc4c3F)c12` [MRTX1133, reference compound]: the IC50 came out at 0.0065 µM in the data set with AGS (G12D), 0.062 µM with AsPC1 (G12D), 0.037 µM in the data set on SNU1197 (G12D) and 19.7 µM in the data set on Hek293 (Normal).

The values are drawn from PMC11015380 (Heliyon, 2024).
